Source: ChEMBL document CHEMBL1800048, “Gambogic acid, a natural product inhibitor of Hsp90” (J Nat Prod, 2011)
Active and inactive are the calls of the source. The calls are words filed in the database; no cut-off is given here.

How the values were obtained:
[1] = target: T1, Hsp90 co-chaperone Cdc37 (Homo sapiens) (UniProt Q16543); test: Inhibition of Cdc37 interaction with heme-regulated [35S]His-tagged eIF2alpha K199R mutant kinase in reticulocyte lysate assessed as coadsorbed Cdc37 at 80 uM after 40 mins by SDS-PAGE and Western blot analysis
T1 sequence (whole entry): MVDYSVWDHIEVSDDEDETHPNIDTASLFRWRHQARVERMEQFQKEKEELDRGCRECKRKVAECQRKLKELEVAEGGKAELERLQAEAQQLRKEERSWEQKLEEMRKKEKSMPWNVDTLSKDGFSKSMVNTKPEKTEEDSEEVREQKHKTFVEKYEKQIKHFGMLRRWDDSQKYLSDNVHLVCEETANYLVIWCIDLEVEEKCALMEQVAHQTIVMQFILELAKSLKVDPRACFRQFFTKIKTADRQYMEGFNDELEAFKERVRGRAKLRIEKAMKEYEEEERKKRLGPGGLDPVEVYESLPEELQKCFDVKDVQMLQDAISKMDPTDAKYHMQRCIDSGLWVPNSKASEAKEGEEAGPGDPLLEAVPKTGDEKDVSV
In short: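 His-tagged kinase-dead HRI K199R made by TnT in reticulocyte lysate with [35S]methionine. After 10 min of synthesis, compound or DMSO (4% v/v) added, then 40 min more. Immunoadsorbed with anti-His-tag antibody on anti-mouse-IgG agarose. Washed four times in 10 mM PIPES pH 7.2, 100 mM NaCl. Co-adsorbed Hsp90, Hsp70 and Cdc37 read by SDS-PAGE and Western blot; plasmid-free lysate as nonspecific control.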

[2] = Inhibition of Hsp90-mediated [35S]His-tagged HRI maturation in heme-deficient reticulocyte lysate at 80 uM after 45 mins by SDS-PAGE and autoradiography
In short: (§1)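 Wild-type [35S]His-tagged HRI made by coupled transcription-translation in reticulocyte lysate with [35S]methionine. Compound or DMSO (4% v/v) added after 20 min, then 10 min more. Sample diluted into 7 volumes of heme-deficient lysate (hemin 20 µM as reference) holding the same compound level, 45 min. HRI pulled down on NTA-Ni resin, 1 h on ice. SDS-PAGE and autoradiography; mobility shift and band densitometry as % of minus-heme control.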

[3] = Effect on [35S]His-tagged HRI stability in heme-deficient reticulocyte lysate assessed as loss of [35S]His-tagged HRI at 80 uM after 45 mins by SDS-PAGE and autoradiography; in short: as §1
[4] = Inhibition of Hsp90-mediated [35S]His-tagged HRI maturation in heme-deficient reticulocyte lysate at 4 mM after 45 mins by SDS-PAGE and autoradiography; in short: as §1
[5] = Effect on [35S]His-tagged HRI stability in heme-deficient reticulocyte lysate assessed as loss of [35S]His-tagged HRI at 4 mM after 45 mins by SDS-PAGE and autoradiography; in short: as §1
[6] = Inhibition of Hsp90-mediated [35S]His-tagged HRI maturation in heme-deficient reticulocyte lysate at 400 uM after 45 mins by SDS-PAGE and autoradiography
In short: (§2)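 [35S]His-tagged wild-type HRI was made by transcription-translation in reticulocyte lysate. Compound or 4% v/v DMSO was added at 20 min, followed by 10 min more. Samples were diluted into 7 volumes of heme-deficient lysate holding the same compound concentration; hemin-supplemented (20 µM) lysate was the reference. After 45 min, HRI was captured on Ni-NTA on ice for 1 h. Maturation was scored by mobility shift on SDS-PAGE and autoradiography.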

[7] = Effect on [35S]His-tagged HRI stability in heme-deficient reticulocyte lysate assessed as loss of [35S]His-tagged HRI at 400 uM after 45 mins by SDS-PAGE and autoradiography
[8] = target: T1, Hsp90 co-chaperone Cdc37 (Homo sapiens); details: 100 uM
[9] = Inhibition of Hsp90-dependent refolding of luciferase in reticulocyte lysate by microplate reader
[10] = Effect on [35S]His-tagged HRI stability in heme-deficient reticulocyte lysate assessed as loss of [35S]His-tagged HRI at 100 uM after 45 mins by SDS-PAGE and autoradiography
[11] = Inhibition of Hsp90-mediated [35S]His-tagged HRI maturation in heme-deficient reticulocyte lysate at 100 uM after 45 mins by SDS-PAGE and autoradiography; in short: as §2
[12] = target: T2, Heat shock protein HSP90 (Homo sapiens, UniProt P07900+P08238); test: Inhibition of Hsp90 in human HeLa cells assessed as Raf degradation at 0.01 to 20 uM after 36 hrs by Western blot analysis; assay type: cell-based
In short: (§3)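 Cells (1×10^6 per dish) were attached overnight, then exposed to the compound for 36 h. […] Extracts (10 µg protein) were Western blotted for Her2, Akt, Raf-1, Hsp90 and Hsp70, with actin as loading control.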

[13] = target: T2, Heat shock protein HSP90; test: Inhibition of Hsp90 in human MCF7 cells assessed as Her2 degradation after 36 hrs by Western blot analysis; assay type: cell-based; in short: as §3
[14] = target: T2, Heat shock protein HSP90; test: Inhibition of Hsp90 in human MCF7 cells assessed as Akt degradation after 36 hrs by Western blot analysis; assay type: cell-based; in short: as §3
[15] = target: T2, Heat shock protein HSP90; test: Binding affinity to human Hsp90 N-terminal domain (1 to 241) expressed in Escherichia coli DE-3 Star cells by SPR analysis
[16] = target: T2, Heat shock protein HSP90; test: Inhibition of Hsp90 in human MCF7 cells assessed as induction of Hsp90 expression after 36 hrs by Western blot analysis; assay type: cell-based; in short: as §3
[17] = target: T2, Heat shock protein HSP90; test: Inhibition of Hsp90 in human SKBR3 cells assessed as induction of Hsp90 expression after 36 hrs by Western blot analysis; assay type: cell-based; details: SK-BR-3; in short: as §3
[18] = tested on: SK-BR-3; test: Antiproliferative activity against human SKBR3 cells assessed as inhibition of cell growth after 72 hrs by cell titer 96 assay; assay type: functional; details: SK-BR-3, 72 h
In short: (§4)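 Cells seeded at 2000/well and left to attach overnight. HeLa was grown in MEM with non-essential amino acids, 2 mM glutamine and 10% FBS. SkBr3 was grown in DMEM/F12 (1:1) with penicillin/streptomycin and 10% FBS. Varying compound concentrations or 1% DMSO vehicle were added for 72 h at 37 °C. Tetrazolium reagent was added for 1 h, then A490 read; viability expressed as % of DMSO wells.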

[19] = target: T1, Hsp90 co-chaperone Cdc37 (Homo sapiens); details: 50 uM
[20] = target: T2, Heat shock protein HSP90; test: Binding affinity to human Hsp90 C-terminal domain (531 to 732) expressed in Escherichia coli DE-3cstar cells by SPR analysis
In short: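 Hsp90 N-terminal (aa 1–241) or C-terminal (aa 531–732) domain was expressed in E. coli, Ni-NTA purified, His-tag TEV-cleaved, then gel-filtered and biotinylated for SPR. Analyte was injected in 10 mM PIPES pH 7.4, 300 mM NaCl, 2% DMSO at 15 µL/min, 25 °C. […] Triplicates; ka, kd and KD were derived from fits.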

[21] = tested on: HeLa; test: Antiproliferative activity against human HeLa cells assessed as inhibition of cell growth after 72 hrs by cell titer 96 assay; assay type: functional; in short: as §4
[22] = target: T2, Heat shock protein HSP90; test: Inhibition of Hsp90 in human MCF7 cells assessed as Raf degradation after 36 hrs by Western blot analysis; assay type: cell-based; in short: as §3
[23] = Effect on [35S]His-tagged HRI stability in heme-deficient reticulocyte lysate assessed as loss of [35S]His-tagged HRI at 50 uM after 45 mins by SDS-PAGE and autoradiography
[24] = target: T2, Heat shock protein HSP90; test: Binding affinity to human full length Hsp90 expressed in insect Sf9 cells by SPR analysis
In short: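 Full-length human Hsp90β from baculovirus-infected Sf9 cells was amine-coupled by EDC/NHS to a carboxyl SPR chip (about 2000 RU). Compound at 1.0–50 µM was injected in 10 mM PIPES pH 7.4, 300 mM NaCl, 2% DMSO at 15 µL/min, 25 °C. Measured in triplicate; ka, kd and KD were derived from curve fits.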

[25] = target: T2, Heat shock protein HSP90; test: Inhibition of Hsp90 in human SKBR3 cells assessed as Her2 degradation after 36 hrs by Western blot analysis; assay type: cell-based; details: SK-BR-3
In short: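 SkBr3 cells (1×10^6 per dish) were attached overnight, then exposed to the compound for 36 h. […] Her2 was Western blotted from 1 µg extract protein, with actin as loading control.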

[26] = target: T2, Heat shock protein HSP90; test: Binding affinity to human Hsp90 N-terminal domain (1 to 241) expressed in Escherichia coli DE-3 Star cells by SPR analysis in presence of 20 uM geldanamycin
[27] = target: T2, Heat shock protein HSP90; test: Inhibition of Hsp90 in human HeLa cells assessed as Her2 degradation at 0.01 to 20 uM after 36 hrs by Western blot analysis; assay type: cell-based; in short: as §3
[28] = target: T2, Heat shock protein HSP90; test: Inhibition of Hsp90 in human SKBR3 cells assessed as Akt degradation after 36 hrs by Western blot analysis; assay type: cell-based; details: SK-BR-3; in short: as §3
[29] = target: T2, Heat shock protein HSP90; test: Inhibition of Hsp90 in human SKBR3 cells assessed as induction of Hsp70 expression after 36 hrs by Western blot analysis; assay type: cell-based; details: SK-BR-3; in short: as §3
[30] = target: T2, Heat shock protein HSP90; test: Inhibition of Hsp90 in human MCF7 cells assessed as induction of Hsp70 expression after 36 hrs by Western blot analysis; assay type: cell-based; in short: as §3
[31] = target: T2, Heat shock protein HSP90; test: Inhibition of Hsp90 in human SKBR3 cells assessed as Raf degradation after 36 hrs by Western blot analysis; assay type: cell-based; details: SK-BR-3; in short: as §3
[32] = target: T2, Heat shock protein HSP90; test: Inhibition of Hsp90 in human HeLa cells assessed as Akt degradation at 0.01 to 20 uM by Western blot analysis; assay type: cell-based; in short: as §3
[33] = Inhibition of Hsp90-mediated [35S]His-tagged HRI maturation in heme-deficient reticulocyte lysate at 50 uM after 45 mins by SDS-PAGE and autoradiography; in short: as §2
[34] = Effect on [35S]His-tagged HRI stability in heme-deficient reticulocyte lysate assessed as loss of [35S]His-tagged HRI at 20 mM after 45 mins by SDS-PAGE and autoradiography; in short: as §1
[35] = target: Hsp90 co-chaperone Cdc37 (Homo sapiens) (UniProt Q16543); details: 20 mM
[36] = Inhibition of Hsp90-mediated [35S]His-tagged HRI maturation in heme-deficient reticulocyte lysate at 20 mM after 45 mins by SDS-PAGE and autoradiography; in short: as §1

Molecule: COC1=C2C[C@@H](C)C[C@H](OC)[C@H](O)[C@@H](C)/C=C(\C)[C@H](OC(N)=O)[C@@H](OC)/C=C\C=C(/C)C(=O)NC(=CC1=O)C2=O
- Activity [1]: Active
- inhibition [2]: Active
- Activity [3]: 0%

Molecule: CO[C@@H]1[C@@H](OC(N)=O)[C@@H](O)[C@H](Oc2ccc3c(O)c(NC(=O)c4ccc(O)c(CC=C(C)C)c4)c(=O)oc3c2C)OC1(C)C
- inhibition [4]: Active
- Activity [5]: 90%

Molecule: CO[C@H]1[C@H](OC(=O)c2ccc(C)[nH]2)[C@H](O)[C@@H](Oc2ccc3c(O)c(NC(=O)c4c[nH]c(C(=O)Nc5c(O)c6ccc(O[C@H]7OC(C)(C)[C@@H](OC)[C@H](OC(=O)c8ccc(C)[nH]8)[C@@H]7O)c(C)c6oc5=O)c4C)c(=O)oc3c2C)OC1(C)C
- inhibition [6]: Active
- Activity [7]: 80%

Molecule: CC1=C(O)C(=O)C=C2C1=CC=C1[C@@]2(C)CC[C@@]2(C)[C@@H]3C[C@](C)(C(=O)O)CC[C@]3(C)CC[C@]12C [CELASTROL]
- Activity [8]: inactive
- IC50 [9]: 20 µM
- Activity [10]: 40%
- inhibition [11]: Active

Molecule: CC(C)=CCC[C@]1(C)C=Cc2c(O)c3c(c(CC=C(C)C)c2O1)O[C@]12C(=C[C@@H]4C[C@H]1C(C)(C)O[C@@]2(C/C=C(/C)C(=O)O)C4=O)C3=O [GAMBOGIC ACID]
- inhibition [12]: Active
- IC50 [9]: 2 µM
- inhibition [13]: Dose-dependent effect
- inhibition [14]: Dose-dependent effect
- Kd [15]: 7.6 µM
- inhibition [16]: Dose-dependent effect
- inhibition [17]: Dose-dependent effect
- GI50 [18]: 0.8 µM
- Activity [19]: inactive
- Activity [20]: inactive
- GI50 [21]: 1.5 µM
- inhibition [22]: Dose-dependent effect
- Activity [23]: 10%
- Kd [24]: 9.8 µM
- inhibition [25]: Dose-dependent effect
- Kd [26]: 7 µM
- inhibition [27]: Active
- inhibition [28]: Dose-dependent effect
- inhibition [29]: Dose-dependent effect
- inhibition [30]: Dose-dependent effect
- inhibition [31]: Dose-dependent effect
- inhibition [32]: Active
- inhibition [33]: inactive

Molecule: SODIUM MOLYBDATE
- Activity [34]: 10%
- Activity [35]: Active
- inhibition [36]: Active
